Experimental data taken from ChEMBL document CHEMBL1148460, “Interaction of cycloSal-pronucleotides with cholinesterases from different origins. A structure-activity relationship” (J Med Chem, 2004).

Experiments:
Acetylcholinesterase = Acetylcholinesterase (Electrophorus electricus, UniProt O42275); experiment: Inhibitory activity towards Electrophorus electricus acetylcholinesterase
CCRF-CEM = experiment: Anti-HIV-1 activity tested in human lymphocytic CEM cells; format: functional, cell-based
Cholinesterase = Cholinesterase (Homo sapiens, UniProt P06276); experiment: Inhibitory activity towards human butyrylcholinesterase
Sequence of Cholinesterase (P06276 whole entry): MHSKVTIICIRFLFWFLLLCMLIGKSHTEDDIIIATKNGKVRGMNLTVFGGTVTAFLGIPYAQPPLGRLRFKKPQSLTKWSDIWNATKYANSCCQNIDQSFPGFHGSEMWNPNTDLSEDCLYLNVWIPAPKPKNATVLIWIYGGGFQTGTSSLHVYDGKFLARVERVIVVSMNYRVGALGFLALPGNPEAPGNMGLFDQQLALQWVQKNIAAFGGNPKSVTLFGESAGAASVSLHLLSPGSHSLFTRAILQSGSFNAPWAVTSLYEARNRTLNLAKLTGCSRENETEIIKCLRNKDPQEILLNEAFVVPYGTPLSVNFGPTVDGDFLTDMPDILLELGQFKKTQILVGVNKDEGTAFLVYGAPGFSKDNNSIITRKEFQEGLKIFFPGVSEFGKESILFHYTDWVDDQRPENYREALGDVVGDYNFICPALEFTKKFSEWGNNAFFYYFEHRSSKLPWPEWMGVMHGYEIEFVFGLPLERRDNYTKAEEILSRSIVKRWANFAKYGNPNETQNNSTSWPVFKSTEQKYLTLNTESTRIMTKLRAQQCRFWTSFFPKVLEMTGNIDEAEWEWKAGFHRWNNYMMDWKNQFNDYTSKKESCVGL
Outline: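 Modified Rappaport assay following acetylcholine chloride hydrolysis to acetic acid, with m-nitrophenol indicator in phosphate buffer at pH 7.8 and NaCl. The compound is added in DMSO, and the reaction is started with serum (human, mouse or calf). A420 is read at 25 °C at 0 and 5 min. Final inhibitor is 0.1, 0.5, 1, 5, 10, 30 and 50 µM. IC50 is interpolated from ΔE plots in the pseudolinear region.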

Sequence of Acetylcholinesterase (O42275 whole entry): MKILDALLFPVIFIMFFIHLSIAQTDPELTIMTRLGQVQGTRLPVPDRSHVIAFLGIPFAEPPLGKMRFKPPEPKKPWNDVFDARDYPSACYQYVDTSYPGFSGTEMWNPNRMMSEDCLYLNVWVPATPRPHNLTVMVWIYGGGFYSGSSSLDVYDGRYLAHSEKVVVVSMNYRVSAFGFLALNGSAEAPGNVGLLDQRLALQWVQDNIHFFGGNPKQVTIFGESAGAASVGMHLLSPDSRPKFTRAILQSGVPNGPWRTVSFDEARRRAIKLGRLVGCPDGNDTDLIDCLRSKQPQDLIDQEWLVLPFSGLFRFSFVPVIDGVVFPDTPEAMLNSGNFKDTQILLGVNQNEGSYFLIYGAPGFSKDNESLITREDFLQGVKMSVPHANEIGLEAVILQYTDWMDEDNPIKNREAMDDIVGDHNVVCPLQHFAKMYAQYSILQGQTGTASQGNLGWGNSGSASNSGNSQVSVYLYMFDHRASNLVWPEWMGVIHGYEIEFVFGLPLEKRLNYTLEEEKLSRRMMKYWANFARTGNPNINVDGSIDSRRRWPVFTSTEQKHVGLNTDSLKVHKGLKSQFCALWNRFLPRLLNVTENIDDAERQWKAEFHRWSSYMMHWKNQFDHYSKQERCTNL

| SMILES | IC50 (Acetylcholinesterase) [µM] | EC50 (CCRF-CEM) [µM] | IC50 (Cholinesterase) [µM] |
| --- | --- | --- | --- |
| COC(=O)CCc1ccc2c(c1)COP(=O)(OCC1C=CC(n3cc(C)c(=O)[nH]c3=O)O1)O2 (stereo unspecified) | > 50 | 0.24 | 8.8 |
| CCOC(=O)CC1OP(=O)(OCC2C=CC(n3cc(C)c(=O)[nH]c3=O)O2)Oc2cccc(Cl)c21 (stereo unspecified) | > 50 | 0.14 | > 50 |
| Cc1cccc2c1OP(=O)(OCC1CC(O)C(n3cnc4c(N)ncnc43)O1)OC2 (stereo unspecified) | > 50 | – | 28 |
| CCCCC1OP(=O)(OCC2C=CC(n3cc(C)c(=O)[nH]c3=O)O2)Oc2cccc(Cl)c21 (stereo unspecified) | > 50 | 0.19 | 13 |
| Cc1cccc2c1OP(=O)(OC[C@H]1O[C@@H](N3C=NC4C(=O)N=C(N)N=C43)C[C@@H]1O)OC2 (stereo partly specified) | > 50 | – | > 50 |
| Cc1cn(C2C=CC(COP3(=O)OCc4c(ccc5ccccc45)O3)O2)c(=O)[nH]c1=O (stereo unspecified) | > 50 | 0.09 | 3.9 |
| Cc1cn(C2C=CC(COP3(=O)OCc4ccc5ccccc5c4O3)O2)c(=O)[nH]c1=O (stereo unspecified) | > 50 | 0.14 | 0.25 |
| Cc1cn(C2C=CC(COP3(=O)OCc4cccc(CCC(=O)OCc5ccccc5)c4O3)O2)c(=O)[nH]c1=O (stereo unspecified) | > 50 | 0.15 | 2.8 |
| Cc1cn([C@H]2C=C[C@@H](COP3(=O)OCc4cccc(C(C)(C)C)c4O3)O2)c(=O)[nH]c1=O (stereo partly specified) | > 50 | 0.18 | 4.2 |
| Cc1cn(C2C=CC(COP3(=O)OCc4cc(CCC(=O)O)ccc4O3)O2)c(=O)[nH]c1=O (stereo unspecified) | > 50 | 0.14 | > 50 |
| Cc1cn(C2C=CC(COP3(=O)OCc4cc(-c5ccccc5)ccc4O3)O2)c(=O)[nH]c1=O (stereo unspecified) | > 50 | 0.4 | 4.4 |
| Cc1cn(C2C=CC(COP3(=O)Oc4ccccc4C(C(Cl)Cl)O3)O2)c(=O)[nH]c1=O (stereo unspecified) | > 50 | 0.16 | 26 |
| Cc1cn(C2C=CC(COP3(=O)OCc4cc5ccccc5cc4O3)O2)c(=O)[nH]c1=O (stereo unspecified) | > 50 | 0.41 | 0.41 |
| CCC(C)c1ccc2c(c1)COP(=O)(OCC1C=CC(n3cc(C)c(=O)[nH]c3=O)O1)O2 (stereo unspecified) | > 50 | 1.9 | 3.3 |
| O=C1NC(=O)N([C@H]2C[C@H](O)[C@@H](COP3(=O)OCc4cccc(-c5ccccc5)c4O3)O2)C[C@H]1/C=C/Br (stereo partly specified) | > 50 | – | > 50 |
| O=C1NC(=O)N([C@H]2C[C@H](O)[C@@H](CO[P@]3(=O)OCc4cccc(-c5ccccc5)c4O3)O2)CC1/C=C/Br (stereo partly specified) | > 50 | – | 3.7 |
| Cc1cn(C2C=CC(COP3(=O)Oc4ccccc4C(C(Cl)(Cl)Cl)O3)O2)c(=O)[nH]c1=O (stereo unspecified) | > 50 | 0.19 | 27 |
| Cc1cccc2c1OP(=O)(OC[C@H]1O[C@@H](n3cc(C)c(=O)[nH]c3=O)C[C@@H]1O)OC2 (stereo partly specified) | > 50 | – | 36 |
| Cc1cccc2c1OP(=O)(OC[C@@H]1C=C[C@H](n3cc(C)c(=O)[nH]c3=O)O1)OC2 (stereo partly specified) | > 50 | – | 1.2 |
| Cc1cn(C2C=CC(COP3(=O)Oc4cccc(Cl)c4C(C)O3)O2)c(=O)[nH]c1=O (stereo unspecified) | > 50 | 0.19 | 1.8 |
| Cc1cc(C)c2c(c1)COP(=O)(OCC1C=CC(n3cc(C)c(=O)[nH]c3=O)O1)O2 (stereo unspecified) | > 50 | – | 46 |
| Cc1ccc2c(c1)COP(=O)(OC[C@@H]1C=C[C@H](n3cc(C)c(=O)[nH]c3=O)O1)O2 (stereo partly specified) | > 50 | – | 4.6 |
| Cc1cccc2c1OP(=O)(OC[C@@H]1C[C@@H](F)[C@H](n3cnc4c(N)ncnc43)O1)OC2 (stereo partly specified) | > 50 | – | 1.1 |
| Cc1cn([C@H]2C=C[C@@H](COP3(=O)OCc4ccccc4O3)O2)c(=O)[nH]c1=O (stereo partly specified) | > 50 | – | 0.77 |
| Cc1cccc2c1OP(=O)(OCC1OC(n3cc(C)c(=O)[nH]c3=O)CC1=O)OC2 (stereo unspecified) | > 50 | – | > 50 |
| Cc1cccc2c1O[P@@](=O)(OC[C@H](CO)OCn1cnc3c(O)nc(N)nc31)OC2 | > 50 | – | 23 |
